Results taken from article PMC4159695 (Molecular Microbiology, 2014).

What was measured:
[1] = biological target: T1, N‐terminal PAS domain from XC_2579 (Tk 4, residues 1 to 165) (Xanthomonas campestris pv. campestris, UniProt Q8PA41); assay: Isothermal titration calorimetry of DSF and structural analogues binding to Tk 4; conditions: ITC; for △H: change in enthalpy upon binding; for △S (cal mol^−1 per degree): change in entropy upon binding
T1 sequence (Q8PA41 14-178): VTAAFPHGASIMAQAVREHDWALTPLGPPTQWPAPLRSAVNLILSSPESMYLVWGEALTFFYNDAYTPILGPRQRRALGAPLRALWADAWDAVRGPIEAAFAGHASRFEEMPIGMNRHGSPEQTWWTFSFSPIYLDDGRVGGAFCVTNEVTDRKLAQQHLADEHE
How it was run: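 His6-tagged XC_2579 PAS domain construct (Tk 4) expressed in E. coli BL21(DE3) with 0.25 mM IPTG at 37°C for 1 h. Purified by Ni2+ affinity; tag cleaved with HRV 3C protease. Heats corrected against buffer control; one-site fit for Kd, ΔH, ΔS. Repeated at least twice.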

[2] = biological target: T2, full‐length XC_2579 protein (RpfS) (Xanthomonas campestris pv. campestris, UniProt Q8PA41); assay: Isothermal titration calorimetry of DSF binding to full-length XC_2579
T2 sequence (Q8PA41 14-968): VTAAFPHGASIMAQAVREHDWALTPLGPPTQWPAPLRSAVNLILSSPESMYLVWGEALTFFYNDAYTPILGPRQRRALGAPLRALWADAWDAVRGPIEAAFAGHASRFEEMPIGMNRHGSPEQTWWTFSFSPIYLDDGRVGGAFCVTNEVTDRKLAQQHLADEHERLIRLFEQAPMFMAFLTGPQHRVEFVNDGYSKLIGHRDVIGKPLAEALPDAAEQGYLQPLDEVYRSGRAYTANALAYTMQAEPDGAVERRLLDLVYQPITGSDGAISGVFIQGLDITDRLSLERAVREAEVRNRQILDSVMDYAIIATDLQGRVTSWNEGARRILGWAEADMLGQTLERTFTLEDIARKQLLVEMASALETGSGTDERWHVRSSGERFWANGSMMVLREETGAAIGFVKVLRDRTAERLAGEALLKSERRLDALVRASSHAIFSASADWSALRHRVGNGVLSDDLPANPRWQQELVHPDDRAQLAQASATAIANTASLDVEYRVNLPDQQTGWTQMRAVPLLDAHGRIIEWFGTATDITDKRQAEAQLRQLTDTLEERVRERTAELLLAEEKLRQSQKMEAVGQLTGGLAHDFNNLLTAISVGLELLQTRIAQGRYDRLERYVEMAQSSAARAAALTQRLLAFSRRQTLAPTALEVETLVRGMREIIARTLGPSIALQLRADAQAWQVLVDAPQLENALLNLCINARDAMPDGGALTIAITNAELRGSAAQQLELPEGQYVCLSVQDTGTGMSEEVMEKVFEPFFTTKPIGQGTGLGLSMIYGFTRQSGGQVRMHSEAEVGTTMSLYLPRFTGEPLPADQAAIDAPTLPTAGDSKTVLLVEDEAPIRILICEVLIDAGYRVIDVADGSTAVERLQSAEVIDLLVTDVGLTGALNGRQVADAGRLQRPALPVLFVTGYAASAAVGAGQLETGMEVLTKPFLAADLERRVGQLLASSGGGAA

XC_0107 gfp fusion = assay: XC_0107 gfp reporter fusion expression induced by DSF; type: cell-based, Xanthomonas campestris; conditions: rpfFC strain carrying reporter; 50 μM synthetic DSF, 14 h
[3] = test system: Tk2 (XC_2579 amino acid residues 530–955); assay: Isothermal titration calorimetry of DSF binding to truncation Tk 2; parameters: species or system Xanthomonas campestris pv. campestris; conditions: ITC, Tk2, in words
[4] = biological target: T3, Tk 1 (XC_2579 N‐terminal amino acid residues 1 to 360) (Xanthomonas campestris pv. campestris, UniProt Q8PA41); assay: Isothermal titration calorimetry of DSF binding to truncation Tk 1; conditions: ITC, Tk 1, in words
T3 sequence (Q8PA41 14-373): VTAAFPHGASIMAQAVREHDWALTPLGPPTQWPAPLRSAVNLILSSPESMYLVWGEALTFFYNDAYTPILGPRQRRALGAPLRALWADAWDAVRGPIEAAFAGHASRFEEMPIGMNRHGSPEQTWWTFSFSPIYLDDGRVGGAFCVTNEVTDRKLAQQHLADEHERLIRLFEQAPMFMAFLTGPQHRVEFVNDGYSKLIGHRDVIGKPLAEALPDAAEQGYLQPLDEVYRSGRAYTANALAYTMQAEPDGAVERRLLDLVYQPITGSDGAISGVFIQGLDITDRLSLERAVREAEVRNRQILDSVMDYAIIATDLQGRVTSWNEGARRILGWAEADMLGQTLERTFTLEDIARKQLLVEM

[5] = biological target: T4, Tk 3 (XC_2579 amino residues 1 to 240) (Xanthomonas campestris pv. campestris, UniProt Q8PA41); assay: Isothermal titration calorimetry of DSF binding to truncation Tk 3; conditions: ITC, Tk 3, in words
T4 sequence (Q8PA41 14-253): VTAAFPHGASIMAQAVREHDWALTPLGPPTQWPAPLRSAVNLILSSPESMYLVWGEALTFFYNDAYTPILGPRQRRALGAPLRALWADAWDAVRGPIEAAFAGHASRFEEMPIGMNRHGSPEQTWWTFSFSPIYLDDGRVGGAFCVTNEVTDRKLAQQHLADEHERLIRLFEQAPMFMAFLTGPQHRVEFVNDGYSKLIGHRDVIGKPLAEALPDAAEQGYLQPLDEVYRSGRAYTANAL

[6] = test system: PAS domain of Mycobacterium tuberculosis Rv1364c; conditions: ref King‐Scott et al., 2011, cited from earlier work; for binding to PAS domain: in words
[7] = Kd (M), Tk 4, higher concentrations of analogues used to estimate Kd

CC(C)CCCCCCCCCC(=O)O [11‐methyl‐dodecanoic acid]
Kd [1, 7]: 0.0069 M | Kd ([1]; Kd, Tk 4): > 0.001 M

CC(C)CCCCCCC/C=C\C(=O)O [DSF, cis‐11‐methyl‐2‐dodecenoic acid]
DSF binding ([1]; Tk 4, in words): High affinity DSF binding | △H ([1]; Tk 4): -1.60 kcal/mol | △S (cal mol^−1 per degree) ([1]; Tk 4): 59.73 cal mol^−1 per degree | Kd [2]: 1.4 µM | expression of GFP (XC_0107 gfp reporter) (XC_0107 gfp fusion): activated | DSF binding [3]: no binding was detected | DSF binding [4]: bound DSF with high affinity | DSF binding [5]: High affinity DSF binding

CCCCCCCCCCCC(=O)O [Dodecanoic acid]
Kd [1, 7]: 0.0149 M | Kd ([1]; Kd, Tk 4): > 0.001 M

CCCCCC/C=C\CCCCCCCC(=O)O [Palmitoleic acid]
binding to PAS domain [6]: bind

CCCCCCCCC/C=C\C(=O)O [cis‐2‐dodecenoic acid (BDSF), cis‐2‐dodecenoic acid]
△H ([1]; Tk 4): -1.21 kcal/mol | △S (cal mol^−1 per degree) ([1]; Tk 4): 58.05 cal mol^−1 per degree | Kd [1, 7]: 7.1e-06 M | Kd ([1]; Kd, Tk 4, PBS buffer at 25°C): 7e-06 M

CCCCCCCC/C=C\CCCCCCCC(=O)O [oleic acid]
binding to PAS domain [6]: bind

CCCCCCCCCCCCCCCC(=O)O [palmitic acid]
affinity relative to palmitoleic acid (times lower) [6]: 100 times

CC(C)CCCCCCC/C=C/C(=O)O [trans‐11‐methyl‐2‐dodecenoic acid]
Kd [1, 7]: 0.00113 M | Kd ([1]; Kd, Tk 4): > 0.001 M
